Only some compounds are listed: those with a hit (about 2.3% of all), similar ones and a draw of the others.
CSN deneddyl inh – inhibitors of human CSN-mediated cullin deneddylation; Q92905; Purified CSN, SCF-Nedd8-OG deneddylation, fluorescence polarization; inhibition, % at 12.5 µM; actives 0.38% (n = 360,000);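 active = pattern-corrected inhibition above about 35%, with an unprinted fluorescence ratio check between 0.5 and 1.5, limit read from the data, passing the limit was not always enough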;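 also: 0% = enzyme with substrate and 100% = substrate without enzyme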
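Assay system: HEK293T-derived human Csn5 enzyme; quantity: 0.24 nM enzyme; medium: Tris/NaCl/DTT buffer, pH 7.5; also added: substrate SCFSkp2-Nedd8OG, 10 nM; doses: 12.5 µM compound; schedule: 90 min reaction at room temperature; signal: FP; read-out: % inhibition of substrate cleavage by Csn5; benchmarks: substrate-only high control, full reaction low control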
SKN-1 block – inhibitors of C. elegans SKN-1 | actives 0.49% (n = 360,000) | inhibition, % at 21.8 µM | C. elegans VP596 Pgst-4::GFP/RFP ratio, acrylamide-induced, 24 h;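 active = interference check ratio from 0.5 to 1.5 plus GFP to RFP signal ratio inhibition reaching or exceeding a fixed threshold, cut at about 30% in these data, passing the limit was not always enough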
SUMO1 PPI mod – SUMO1-SIM interaction modulation; inhibition, % at 20 µM; P63165; SUMO1 binding to a labelled peptide, TR-FRET, 1 h; actives 0.33% (n = 360,000); in the data active = inhibition above about 37%
MT1-MMP act inh – MT1-MMP (human) activation inhibition. GFP/RFP ratio change, % at 20 µM. HT1080 RFP-PRO-GFP cells, GFP/RFP ratio fluorescence, overnight; percent of plate control window, DMSO zero. actives 0.061% (n = 360,000). P50281. AID 651647;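 active = GFP/RFP ratio change of at least 30% with cell ATP level not reduced by more than half and red fluorescence within 50% of control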
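Assay system: RFP-PRO-GFP reporter HT1080 cells; read-out basis: GFP/RFP fluorescence ratio; benchmarks: DMSO wells and RFP-L50D-GFP cells; doses: 20 µM single dose, 1% DMSO; schedule: overnight cell settling, then overnight compound exposure, 37 °C, 5% CO2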
DNMT1 block – blocks human DNA methyltransferase DNMT1. actives 0.83% (n = 360,000). DNMT1 molecular beacon, Hinp1I cleavage, fluorescence. inhibition (reported as % activation of signal), % at 10 µM. AID 588458. P26358; in the data active = inhibition above about 50%
Target sequence (P26358 504-1616 limits assumed): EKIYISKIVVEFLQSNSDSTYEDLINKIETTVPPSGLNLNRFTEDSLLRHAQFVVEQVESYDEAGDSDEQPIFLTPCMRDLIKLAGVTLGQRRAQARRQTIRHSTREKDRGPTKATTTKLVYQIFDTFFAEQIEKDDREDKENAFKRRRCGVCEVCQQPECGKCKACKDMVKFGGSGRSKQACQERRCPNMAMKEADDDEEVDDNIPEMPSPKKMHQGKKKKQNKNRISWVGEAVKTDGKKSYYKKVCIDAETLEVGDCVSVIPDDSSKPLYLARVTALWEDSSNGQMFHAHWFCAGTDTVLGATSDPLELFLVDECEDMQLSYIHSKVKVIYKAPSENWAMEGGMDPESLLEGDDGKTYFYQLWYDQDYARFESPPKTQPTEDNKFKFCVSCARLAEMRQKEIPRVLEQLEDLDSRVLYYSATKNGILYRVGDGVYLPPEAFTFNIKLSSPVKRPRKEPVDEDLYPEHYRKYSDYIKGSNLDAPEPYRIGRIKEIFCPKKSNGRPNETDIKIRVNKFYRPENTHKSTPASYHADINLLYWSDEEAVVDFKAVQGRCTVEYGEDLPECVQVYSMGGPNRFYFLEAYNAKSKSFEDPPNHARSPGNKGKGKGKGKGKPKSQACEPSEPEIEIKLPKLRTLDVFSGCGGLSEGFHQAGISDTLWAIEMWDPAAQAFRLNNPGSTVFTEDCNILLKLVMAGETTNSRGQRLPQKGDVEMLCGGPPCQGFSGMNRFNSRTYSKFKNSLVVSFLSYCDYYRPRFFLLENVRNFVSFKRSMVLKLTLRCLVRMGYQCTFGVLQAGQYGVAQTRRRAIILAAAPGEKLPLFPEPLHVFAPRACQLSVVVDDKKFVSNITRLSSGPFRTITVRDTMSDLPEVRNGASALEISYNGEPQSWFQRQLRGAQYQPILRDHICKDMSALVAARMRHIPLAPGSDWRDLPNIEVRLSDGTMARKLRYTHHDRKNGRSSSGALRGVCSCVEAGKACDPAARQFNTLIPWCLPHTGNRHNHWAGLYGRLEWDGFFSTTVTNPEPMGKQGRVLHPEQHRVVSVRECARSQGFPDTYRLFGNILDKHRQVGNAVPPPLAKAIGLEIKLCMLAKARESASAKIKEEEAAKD
Rpn11 block – inhibitors of human proteasome Rpn11; inhibition, % at 20 µM; human 26S proteasome, Ub4-pepOG fluorescence polarization; 20S core pre-blocked with epoxomicin; actives 0.59% (n = 360,000);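 active = inhibition at 20 µM, scaled to each plate's controls, above about 33%, limit read from the data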
The depositor's hits bear a star; x = no result shown.

SMILES	CSN deneddyl inh	SKN-1 block	SUMO1 PPI mod	MT1-MMP act inh	DNMT1 block	Rpn11 block
NC(=O)c1nsc(C(=O)N(CC(=O)NCc2ccco2)c2ccccc2F)c1N	-2	8	50*	-2	2	2
CC(=O)c1cccc(NC(=O)CNC(=O)Cc2cccc3ccccc23)c1	-2	-22	1	0	-3	3
O=C(CCN1C(=O)/C(=C/c2cccs2)SC1=S)Nc1ccccn1	14	22	-8	-20	-3	x
Cc1ccc(NC(=O)C2c3ccccc3-c3ccccc32)cc1	-3	3	2	-1	21	5
O=C(Nc1cc(-c2ccccc2)[nH]n1)c1ccccc1	3	37*	-1	-1	-4	-4
COc1ccc(/C=C/C(=O)NCc2cccnc2)cc1	-6	11	-2	0	-2	-4
CCN1C(=O)/C(=C/c2cnn(CC)c2C)SC1=S	-6	-2	-25	-4	-5	6
COc1ccc(OC)c(NC(=O)CCC(=O)N(Cc2ccc(OC)c(OC)c2)c2nccs2)c1	43*	4	-2	0	-2	0
CCCNC(=O)C1(C)CCCN(CCC(=O)c2ccccc2)C1 (stereo unspecified)	-3	18	-2	0	4	-1
CN(CC(=O)Nc1cccc(F)c1)C(=O)c1ccc(N2C(=O)c3ccccc3C2=O)cc1	0	-1	-11	0	21	-5
O=C(CNc1ccc2c(c1)OCO2)N/N=C\c1ccccc1Cl	-4	2	51*	-27	-12	-22
CCc1nn2c(=O)cc(COc3ccc(/C=C4\C(=N)N5N=C(C)SC5=NC4=O)cc3)nc2s1	8	-2	24	-9	59*	16
S=c1[nH]nc(-c2cc(-c3ccccc3)n[nH]2)n1/N=C/c1ccc(Cl)cc1	1	18	3	10	36	4
O=C(COc1ccc(/C=N/NC(=O)c2ccncc2)cc1)Nc1cccc([N+](=O)[O-])c1	1	3	-14	1	-4	-9
O=C(CSc1nc2sc3c(c2c(=O)n1-c1ccccc1)CCCC3)N/N=C/c1ccccc1C(=O)O	50*	-10	5	3	5	11
O=C1Nc2cnc(Cl)nc2Nc2ccccc21	-1	-9	-8	-2	7	5
COc1cccc(C(=O)C(=O)N2CCN(C(=O)OCc3ccccc3)CC2)c1	-2	-7	-3	1	x	x
CCOc1ccccc1CNc1ccc(O)cc1	11	42*	69*	17	17	-5
C=CCn1c(=O)/c(=C\c2ccsc2)s/c1=C(/C#N)C(=O)NCCN1CCOCC1	5	-5	-27	1	-2	14
Cc1nn2cc(-c3ccc(-c4ccccc4)cc3)nc2s1	-2	-5	-6	-17	16	0
CC(C)c1ccc(CC(=O)N2CCC2(C)C(=O)NS(=O)(=O)c2cccc(OC(F)F)c2)cc1 (stereo unspecified)	-4	15	7	-1	1	2
CCCCCOC(=O)c1ccc(NC(=O)c2ccco2)cc1	-2	71*	-2	-1	-3	8
O=C(Nc1cccc(NC(=O)c2ccccc2Cl)c1)c1ccco1	1	6	3	-2	1	1
C[C@@H](NC(=O)[C@@H]1CCCN1C(=O)[C@@H]1CCCN1)c1ccccc1	-4	-6	4	-3	x	x
O=S(=O)(Nc1ccc(C(F)(F)F)cc1)c1cnc[nH]1	-2	38*	-2	-6	2	-5
SMILES	CSN deneddyl inh	SKN-1 block	SUMO1 PPI mod	MT1-MMP act inh	DNMT1 block	Rpn11 block
Cc1ccc(Cl)c(N/C=C/C(=O)c2ccccc2)c1	-1	51*	-11	-6	1	10
CCOC(=O)C1=C[C@@H](C(C)(C)C)N(S(=O)(=O)c2ccc(C)cc2)[C@H]1c1ccc(C)cc1	-6	18	1	-5	-2	6
OC[C@@H]1CN(Cc2cccc3ccccc23)C[C@H](n2cnc3c(NCc4ccco4)ncnc32)O1	1	-14	-7	-1	-7	2
CO[C@H]1CN(C)C(=O)c2cc(NC(=O)C3CCCC3)ccc2OC[C@@H](C)NC[C@H]1C	2	0	1	-6	x	x
Cc1cc(C)c(NS(=O)(=O)c2ccccc2)c(C)c1	-2	11	-1	0	1	-1
Fc1ccc(-c2csc(Nc3ccccn3)n2)c(F)c1	2	60*	7	-1	-8	-14
OC[C@@H]1CN(Cc2ccccc2)C[C@H](n2cnc3c(NCc4ccncc4)ncnc32)O1	-1	-8	2	x	5	-3
Cc1ccc(Nc2nc(-c3ccc(S(=O)(=O)N4CCCC4)cc3)cs2)cc1C	7	5	-2	-6	-14	11
CCOC(=O)[C@]12CCCC=C1N(CCc1ccc(OC)c(OC)c1)C(=O)[C@H](CC(=O)N1CCSCC1)C2	-5	-6	-1	3	x	x
CCCCn1c(NS(=O)(=O)c2ccccc2)c(S(=O)(=O)c2ccc(C)cc2)c2nc3ccccc3nc21	57*	-3	48*	-12	80*	29
Fc1ccc(-n2nnc(-c3nccs3)n2)cc1	0	71*	3	4	16	-1
O=C(/C=C/[C@H]1O[C@@H](n2ccc(=O)[nH]c2=O)[C@H](O)[C@@H]1O)NCc1ccccc1	-3	-7	3	0	0	-7
Oc1ccc(/C=N/Nc2cc(N3CCCC3)nc(N3CCCC3)n2)cc1	1	2	6	-4	-8	10
O=C(NC1CCCC1)C(C1CC1)n1c(-c2ccncc2)nc2ccccc21 (stereo unspecified)	3	9	-2	1	x	x
CC(C)CCNC(=O)NC(=O)COC(=O)c1cc(S(=O)(=O)N2CCOCC2)ccc1N1CCCCC1	0	-9	45*	0	-2	4
CC(C)(C)OC(=O)Nc1ccccc1-n1nnnc1C(C(=O)c1ccccc1)N1CCN(c2ccccn2)CC1 (stereo unspecified)	2	11	-11	-3	x	x
Fc1ccccc1-c1nc(-c2ccc(Br)o2)no1	4	72*	-1	-2	2	-1
CN(C)CCCNc1nc2cc(-c3ccc(F)cc3)sc2c(=O)n1C	-2	10	-25	0	0	-5
Clc1ccc2nc(N3CCCCC3)sc2c1	0	57*	1	3	-4	-2
Oc1ccccc1-c1csc(-c2ccccc2)n1	-1	19	-11	-16	-1	-4
O=C(O)c1cccc(S(=O)(=O)NNc2ccccc2C(F)(F)F)c1	6	4	88*	1	9	-6
CNC(=O)C1Cc2c(-c3ccc(Cl)cc3)ccnc2O1 (stereo unspecified)	2	24	2	-1	5	1
Cc1cc(Br)cn2c(CC(C)(C)C)c(C3CCCCC3)nc12	0	10	0	1	23	7
